Reference: paper PMC3144539 (British Journal of Pharmacology, 2011)

What was measured:
[1] = 4-HPR and 4-MPR metabolism kinetics in pooled mouse liver microsomes; assay type: in vitro ADME; conditions: pH 7.4
Method in brief: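 Pooled mouse liver microsomes at 0.5 mg protein·mL−1 with NADPH-generating solutions in 0.1 M potassium phosphate, pH 7.4, preincubated 20 min at 37°C. Substrate added at a range of concentrations and shaken 60 min at 37°C. Stopped with ice-cold acetonitrile plus internal standard, centrifuged, and supernatant analysed by reverse-phase HPLC. Michaelis–Menten constants for product formation derived.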

human CYP3A4 = human CYP3A4 (Homo sapiens, UniProt P08684); assay: Formation of 4-oxo-4-HPR from 4-HPR in human CYP3A4 isoenzyme microsomes; assay type: in vitro ADME; conditions: 4-HPR 10 µM, NADPH generating system
[2] = Plasma levels in nu/nu mice given 4-HPR/LXS with or without ketoconazole; assay type: in vivo, athymic nude (nu/nu) mice
Method in brief: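 Athymic nude mice, 5–6 weeks old, were gavaged with test compound in lipid-matrix powder slurried in sterile water, 180 mg·kg−1 per day in two divided doses, alone or with ketoconazole at increasing doses. Killed 4 h after the ninth dose. Plasma from isoflurane cardiac-puncture blood, collected in the dark, was analysed by HPLC. Three mice per condition; mean ± SD.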

[3] = Plasma levels in NOD/SCID mice given 4-HPR/LXS with or without ketoconazole; assay type: in vivo
Method in brief: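 NOD/SCID mice, 5–6 weeks old, were gavaged with 180 mg·kg−1 per day test compound (lipid-matrix powder slurried in water, two divided doses), alone or with ketoconazole. The dose-ranging arm was sampled 4 h after the ninth dose, the 25 mg·kg−1 arm 4 h after the fifth dose. Light-protected cardiac-puncture plasma was analysed by HPLC. Cohorts of three; mean ± SD.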

[4] = Plasma levels in neuroblastoma patients given 4-HPR/LXS oral powder; assay type: in vivo; conditions: human, 595 mg/m2 per day
Method in brief: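 Three relapsed/refractory neuroblastoma patients received oral lipid-matrix powder, 595 mg·m−2 per day given twice daily 12 h apart. On day 6 of cycle 1, venous blood was drawn just before the morning dose and every 2 h to 8 h. Samples went into foil-wrapped heparinized tubes, were centrifuged immediately, stored at −80°C and handled in the dark. Plasma was assayed by HPLC.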

human cancer cell lines = conditions: variety of human cancer cell lines in vitro; ref Delia et al., 1993; Mariotti et al., 1994; Kalemkerian et al., 1995; Oridate et al., 1996; O'Donnell et al., 2002; cited from earlier work
[5] = beagle dogs, single 10 mg/kg dose of the capsules; ref Liu et al., 2007; cited from earlier work
[6] = paediatric phase I study, neuroblastoma patients; ref Villablanca et al., 2006; cited from earlier work
[7] = tested on: 4-oxo-4-HPR formation in pooled mouse liver microsomes (MLM); assay: Effect of CYP enzyme inhibitors on 4-oxo-4-HPR formation from 4-HPR in MLM; assay type: in vitro ADME; conditions: inhibitor 10 µM, 4-HPR 25 µM, 60 min
Method in brief: (§1)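 Pooled liver microsomes (0.5 mg protein·mL−1) were preincubated 20 min at 37°C, pH 7.4 phosphate buffer, with the NADPH-generating system and a CYP2C8, 2C9 or 3A4 inhibitor or no inhibitor. Then 25 µM substrate was added for 60 min at 37°C. Acetonitrile/internal-standard quench, centrifugation, and HPLC quantitation of 4-oxo product followed. Performed in triplicate.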

[8] = tested on: 4-oxo-4-HPR formation in pooled human liver microsomes (HLM); assay: Effect of CYP enzyme inhibitors on 4-oxo-4-HPR formation from 4-HPR in HLM; assay type: in vitro ADME; conditions: inhibitor 10 µM, 4-HPR 25 µM, 60 min
Method in brief: as §1

CYP3A4 = conditions: inhibits other CYP isoforms at higher concentrations; ref Jia and Liu, 2007; cited from earlier work

Sequence of human CYP3A4 (P08684 whole entry): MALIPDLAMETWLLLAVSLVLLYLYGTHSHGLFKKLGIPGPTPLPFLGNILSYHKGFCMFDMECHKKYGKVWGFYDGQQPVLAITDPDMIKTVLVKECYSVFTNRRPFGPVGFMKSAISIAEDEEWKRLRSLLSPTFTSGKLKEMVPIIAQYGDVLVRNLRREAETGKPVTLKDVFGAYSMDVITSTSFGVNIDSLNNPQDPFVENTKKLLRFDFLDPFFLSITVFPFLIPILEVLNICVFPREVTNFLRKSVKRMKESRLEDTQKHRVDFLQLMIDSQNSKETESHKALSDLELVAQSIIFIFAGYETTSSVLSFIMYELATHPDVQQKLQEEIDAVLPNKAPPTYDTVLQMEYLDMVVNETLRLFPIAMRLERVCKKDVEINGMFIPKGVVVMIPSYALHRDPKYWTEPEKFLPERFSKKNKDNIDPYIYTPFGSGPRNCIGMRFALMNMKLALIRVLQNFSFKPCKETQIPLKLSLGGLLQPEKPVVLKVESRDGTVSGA

Row | Structure (SMILES) | Km at 60 min [1] [µM] | 4-oxo-4-HPR concentrations formed from 4-HPR (human CYP3A4) | concentration at 4 h ([2]; athymic nude (nu/nu), mouse, plasma, oral, 180 mg/kg per day) [µM] | Increase of plasma level over control (4-HPR without ketoconazole) ([2]; nu/nu mice, + ketoconazole 75 mg/kg, P < 0.01) [fold] | Increase of plasma level over control (4-HPR without ketoconazole) ([3]; + ketoconazole 18.75 mg/kg, P < 0.01) [fold] | Increase of plasma level over control (4-HPR without ketoconazole) ([3]; + ketoconazole 25 mg/kg, 4 h after fifth dose, Fig 4C) | concentration at 0 h [4] [µM] | concentration at 2 h [4] [µM] | concentration at 4 h [4] [µM] | concentration at 6 h [4] [µM] | concentration at 8 h [4] [µM] | Concentrations exhibiting cytotoxic activity (human cancer cell lines) [µM] | Oral bioavailability [5] | Maximum tolerated dose [6] [mg·m^−2 per day] | Reduction of 4-oxo-4-HPR formation from 4-HPR alone [7] [%] | Reduction of 4-oxo-4-HPR formation from 4-HPR alone [8] [%] | Concentrations at which specific for CYP3A4 (CYP3A4)
1 | CC1=C(/C=C/C(C)=C/C=C/C(C)=C/C(=O)Nc2ccc(O)cc2)C(C)(C)CCC1 [4-HPR, N-(4-hydroxyphenyl)retinamide] | 25.8 | increased in a time-dependent manner | 14.5 | 2.2 | 3.4 | twofold | 7.04 ± 4.75 | 9.69 ± 7.3 | 12.8 | 13.1 ± 8.5 | 8.55 ± 6.42 | 1 to 10 | approximately 16% | 2450 |  |  | 
2 | CC(=O)N1CCN(c2ccc(OCC3COC(Cn4ccnc4)(c4ccc(Cl)cc4Cl)O3)cc2)CC1 (stereo not drawn) [ketoconazole] |  |  |  |  |  |  |  |  |  |  |  |  |  |  | 96.5 | 33.7 | up to 1 µM
3 | OC(Cn1cncn1)(Cn1cncn1)c1ccc(F)cc1F [fluconazole] |  |  |  |  |  |  |  |  |  |  |  |  |  |  | 40.9 |  | 
